Activation data for 87 molecules are collected here from PubChem BioAssay AID463104 (Sanford-Burnham Center for Chemical Genomics, 2010).

About 1,100 (0.33%) of roughly 330,000 compounds were called active. This excerpt belongs to a sample that is enriched for actives. Values without a mark were called inactive.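 How the source made its calls: active means versus positive control, 20 µM dose yields 30% or more activation; inactive means the rest.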

The assay is described as follows: IRE1-XBP1 pathway stimulators – cell-based, CHO-XBP1 luciferase reporter, luminescence, uHTS, primary screen (AID 463104).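 Further: 100% = tunicamycin at 10 µg/mL and 0% = DMSO only wells.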 Conditions: IRE1-XBP1 UPR activation, at 20 µM, stronger effect = higher value, percent of tunicamycin response, DMSO as zero. Summed up:
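Assay system: CHO-XBP1 luciferase reporter cells; Schedule: 6 h treatment, 37 °C; Detection: glow luminescence from Steady-Glo reagent; Benchmarks: high control tunicamycin 10 µg/mL final, low control DMSO vehicle only.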
On to `Cc1ccc(/C=C/C(=O)OCC(=O)Nc2cccnc2Cl)cc1`, for which the activation was -1.42%. As to `O=C(/C=C/c1ccccc1)c1ccccc1O`, the activation was 78.8% (active). The value for `Cc1cc(N2CCOCC2)nc2ccc(NC(=S)N3CCN(Cc4ccccc4)CC3)cc12` was -2.17%.

For `CC1CCN(Cc2nc3c(c(=O)n(C)c(=O)n3C)n2CCc2ccccc2)CC1`, the activation is -0.91%. Regarding `CC1CCCCC12NC(=O)N(CC(=O)N1CCN(c3ccccc3)CC1)C2=O` (configuration not stated), the activation was -1.08%.

In the case of `COc1ccccc1CNC(=O)c1ccc(Cl)c(S(=O)(=O)N2CCCC2)c1`, the activation is -2.56%. Take `COC(=O)Cc1csc(Nc2c(C)n(C)n(-c3ccccc3)c2=O)n1`: the activation is -0.87%. The value for `O=C(NCC1(N2CCCCC2)CCCCC1)c1ccc(NS(=O)(=O)c2ccc(F)cc2)cc1` was 0.16%. With `COc1ncnc2c1N=C1CC(C)(C)CC(N)=C1S2` the figure was -0.91%.

Turning to `Cc1ccc(Nc2nc(N)nc(CN3CCN(Cc4ccccc4)CC3)n2)cc1Cl`, the activation was 3.65%.

For the molecule `Cc1ccc(Nc2nc(N)nc(CSc3nnc(C)s3)n2)cc1`, the activation is 3.11%. With `Cc1ccc(S(=O)(=O)c2nnn3c2nc(N2CCN(c4ccccn4)CC2)c2ccccc23)cc1` the figure was -2.5%; with `Oc1ccc(Br)cc1/C=N/Nc1ccccn1`, 88.3% (active).

Consider `COC(=O)c1ccc(COc2ccc(/C=N/NC(=O)C(=O)Nc3ccc(OC)cc3)cc2OC)o1`, for which the activation was -0.77%. Take `Cc1noc(C)c1S(=O)(=O)Nc1cc(C(F)(F)F)ccc1N1CCOCC1`: the activation was -0.99%. The value for `COc1ccc(CNC(=O)/C(C#N)=C/c2cccc(OC)c2OC)cc1` was 36.8% (active). As for `CCCc1cc(=O)[nH]c2nnc(SCC(=O)Nc3nnc(SCC)s3)n12`, the activation is -0.61%. The value for `Cc1nc2cc(NC(=O)CSc3nc4c(C)cccc4cc3C#N)ccc2s1` was 30.2% (active). With `CSc1ccccc1NC(=O)C(C)N1C(=O)c2ccccc2S1(=O)=O` (configuration not stated) the figure was 0.16%. For `Cc1nc2c(ncn2-c2ccccc2)c(=O)n1NC(=O)CN1CCCC1`, the activation was 0.65%. Take `c1ccc(-c2ccnc3nc(-n4cccc4)nn23)cc1`: the activation was 0.42%. With `Cc1nonc1NC(=O)CSc1nc2ccccc2cc1C#N`, the activation was -3.02%.

In the case of `CCc1nc(C)cn1S(=O)(=O)c1cc(OC)c(C)cc1C`, the activation was -2.38%. The value for `Cc1ccc(S(=O)(=O)N(CC(=O)N/N=C/c2ccc(F)cc2)c2cccc3cccnc23)cc1` was 44.4% (active); that for `Cn1c2ccccc2c2c(C(=O)N3CCN(c4ccc(F)cc4)CC3)cn(C3CCCC3)c(=O)c21` was 6.07%. The value for `Nc1nc(COC(=O)CCC(=O)c2ccc(Cl)cc2)nc(Nc2ccccc2)n1` was 1.72%; that for `CC(Cc1cccs1)N(Cc1ccc(Cl)cc1)C(=O)c1ccncc1` (configuration not stated) was -2.77%.

As to `CC1CCN(C(=O)COC(=O)c2cc(=O)[nH]c3ccccc23)CC1`, the activation is -0.76%. The value for `CCCOc1cccc(C(=O)Nc2nnn(CCC)n2)c1` was 0.81%; that for `CC(=O)N1CCC(N(C(=O)Nc2ccc(Cl)cc2)C(C)C)CC1` was 2%; that for `CCOc1ccc(S(=O)(=O)Nc2cccc(C(=O)NCC3(N4CCCCC4)CCCCC3)c2)cc1` was 66.6% (active). For `CC(=O)Nc1ccc(CC#N)cc1`, the activation is -1.91%. With `COc1cc(C(=O)NC2CCN(C)CC2)ccc1Nc1ncc2c(n1)N(C1CCC(O)CC1)CCC(=O)N2C` (configuration not stated) the figure was -2.3%; with `N#C/C(=C\c1ccc(O)c(O)c1)C(=O)NCc1ccccc1`, 21.5%. With `COCCN1C(=O)N[C@@H](CCc2ccccc2)[C@H](C(C)=O)[C@H]1C` the figure was 0.9%; with `COc1ccc(-c2ccc(CCC(=O)O)n2-c2ccc(O)cc2)cc1`, -1.71%; with `CCCc1nc2c(c(=O)c3ccccc3n2C)c(=O)n1C1CCCCCC1`, 32.4% (active). Turning to `CN(Cc1ccccc1)CC(O)COc1ccc(CNCc2cc3ccccc3s2)cc1` (configuration not stated), the activation was -0.93%.

`Cc1c(Br)c([N+](=O)[O-])nn1C(C)C(=O)Nc1nccs1` (configuration not stated): the activation was -1.86%. The value for `C=CCNc1nc(N)c([N+](=O)[O-])c(NC2CCCCC2)n1` was 32% (active); that for `O=C(NCC(=O)N1CCN(c2ncc(C(F)(F)F)cc2Cl)CC1)c1ccc(Br)o1` was -1.88%; that for `O=C(N/C(=C/c1ccc(Cl)cc1)C(=O)N1CCCCC1)c1ccco1` was -3.57%. As to `COc1ccc(CN2C(CC(=O)Nc3cccnc3)c3ccc(C(F)(F)F)cc3S2(=O)=O)cc1` (configuration not stated), the activation was -0.27%.

As for `O=C(CNC(=O)c1cccnc1)N/N=C/c1cc(Br)c(O)c(Br)c1`, the activation was -5.3%. With `N#Cc1ccccc1NC(=O)COc1c(Br)cc(Br)c2cccnc12` the figure was 116% (active). For `CCOC(=O)N1CCN(C(=O)c2n[nH]c(=O)c3ccccc23)CC1`, the activation was -2.8%. For the molecule `O=C(Nc1ccc(S(=O)(=O)N2CCc3ccccc3C2)cc1)c1ccccc1`, the activation was -1.11%. The value for `CC1(C)Cc2ccccc2-c2[nH]c(=S)[nH]c(=O)c21` was -3.14%. With `Cc1cc(NC(=O)CSc2nc3cc(Cl)ccc3c(=O)n2Cc2ccco2)no1` the figure was 95.4% (active). Regarding `O=C(COc1ccc(Cl)cc1)Nc1ccc2oc(=O)ccc2c1`, the activation is -0.7%. With `Cc1ccc(C(=O)N/C(=C/c2ccc(-c3cccc([N+](=O)[O-])c3)o2)C(=O)NCCCN(C)C)cc1` the figure was 0.17%. With `CCCCC(O)(CCCC)C(=O)NN(C(=O)CCl)c1ccccc1` the figure was -0.49%; with `CC(C)(C)n1nc(Cc2cccc3ccccc23)c(C#N)c1N`, 3.6%; with `CCOc1ccc2nc(Cl)c(C3CC(c4ccccc4)=NN3C(=O)c3cccs3)cc2c1` (configuration not stated), 51.3% (active). The value for `N#CC(=C1CCCC1)c1nc(-c2ccc(Cl)cc2)cs1` was -2.04%; that for `CNC(=S)N/N=C/c1cn(Cc2ccc(C)cc2)c2ccccc12` was -0.8%. For the molecule `COC(=O)C1=C(O)/C(=C/c2ccc(OCC(=O)Nc3ccccc3)cc2)N=C1C`, the activation is -5.1%. Consider `CC(=O)NC(CC(=O)Nc1cccc(S(=O)(=O)N2CCCC2)c1)c1ccccc1` (configuration not stated), for which the activation is -4.34%. In the case of `Cc1ccc(NC(=O)c2ccc(Oc3ncccn3)cc2)cc1`, the activation is 0.13%. The value for `CN(CC(=O)Nc1cccc(F)c1)C(=O)C1CSC2(C)CCC(=O)N12` (configuration not stated) was 2.87%; that for `CCc1nc(C)cn1S(=O)(=O)c1cc([N+](=O)[O-])ccc1Cl` was 45.1% (active). Consider `c1ccc(-n2nnnc2NC2CCCCCC2)cc1`, for which the activation is -3.04%. Take `Cc1cccc(C)c1NC(=O)C1(N(C(=O)c2ccccn2)c2ccc(O)cc2)CCCCC1`: the activation was -2.28%. As to `CC(C)NC(=O)CCCn1c(=S)[nH]c2cc3c(cc2c1=O)OCO3`, the activation is 0.7%. With `COc1ccccc1N(CC(=O)N/N=C(\C)c1ccccc1O)S(=O)(=O)c1ccc(C)cc1`, the activation is -4.87%.

With `COc1ccc(S(=O)(=O)NCCc2cc3ccc(C)c(C)c3[nH]c2=O)cc1`, the activation is -3.05%. Turning to `CCC1(CC)Cc2ccccc2-c2nc(CCl)[nH]c(=O)c21`, the activation is 45.2% (active). With `COc1ccc(C)cc1N(C)C(=O)c1coc(=O)c2ccccc12` the figure was 2.41%; with `COc1ccc(C(C)(C)C)cc1NC(=O)CCN1C(=O)C2CCCCC2C1=O` (configuration not stated), 0.21%. `COc1cc(N=Cc2c(O)c3ccccc3oc2=O)c(OC)cc1Cl`: the activation was -0.88%. With `Cc1cccc(NC(=O)c2ccc(S(=O)(=O)N(C)c3ccccc3)cc2)n1` the figure was -2.2%; with `OC(CNCC1CCCO1)Cn1c2ccc(Br)cc2c2cc(Br)ccc21` (configuration not stated), 69.6% (active). As for `N#Cc1cc([N+](=O)[O-])ccc1Oc1cccc(/C=N/NC(=O)c2ccc(Cl)cc2)c1`, the activation is -0.61%. For the molecule `Cc1c(C(=O)Nc2ccccn2)oc2ccc(Br)cc12`, the activation is 0.16%.

For the molecule `Cc1ccnc2nc(C(=O)Nc3nnc(-c4ccccc4)o3)nn12`, the activation is 2.49%. Take `CN(c1cccc(NC(=O)c2ccc(CN3CCc4ccccc4C3)cc2)c1)S(C)(=O)=O`: the activation is -1.68%. With `O=C(NC(=S)Nc1ccc2oc(=O)ccc2c1)c1ccc(-c2cccc(Cl)c2Cl)o1` the figure was 76.8% (active); with `Cc1cccc(NC(=O)CSC(N)=O)c1C`, 0.46%.

Turning to `Cc1ccc(CS(=O)(=O)CCC(=O)NCc2ccc(F)cc2)cc1`, the activation was -1.62%.

Consider `CCOC(=O)N1CCC(O)(c2cc(C)c(C)cc2C)CC1`, for which the activation was 0.36%.

Consider `CC(C)c1nccn1S(=O)(=O)c1cc([N+](=O)[O-])ccc1Cl`, for which the activation was 0.9%. With `Nc1ccc(OCC(O)C[n+]2ccc(CCS(=O)(=O)[O-])cc2)cc1` (configuration not stated) the figure was -2.33%; with `CCc1nn(-c2cc(Oc3cccc4ccccc34)nc(-c3ccccc3)n2)c(N)c1C#N`, 79.6% (active).

Take `C=CCNC(=O)c1ccccc1NC(=O)c1ccc(Cl)c(S(=O)(=O)Nc2cccc(C)c2C)c1`: the activation was 0.62%.

Take `Cc1cccc(NC(=O)CN2CCN(C(=O)C3CCN(C(=O)/C=C/c4ccccc4)CC3)CC2)c1C`: the activation was -2.16%. The value for `CN(C)c1ccc(NC(=O)c2ccncc2)c2ccccc12` was -0.55%; that for `CCCCCC(=O)Nc1ccc(C(=O)N/N=C/c2ccc([N+](=O)[O-])cc2)cc1` was 82.5% (active).
